Consider 94 molecules from ChEMBL document CHEMBL4513216, “Probing the Open Global Health Chemical Diversity Library for Multistage-Active Starting Points for Next-Generation Antimalarials” (ACS Infect Dis, 2020).

This data set can be described thus: Toxicity liver stage against HepG2, at 10uM. The format is cell-based. Also on record: test concentration 10 uM, cell line HepG2-A16-CD81EGFP. The conditions noted are these: human, HepG2-A16-CD81EGFP cells; read-out: INHIBITION
Summed up: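 Uninfected HepG2-A16-CD81EGFP cells, 3 × 10^3 per well, 1536-well, plated on prespotted compound at 10 μM final, parasite-free screening media added to match infected plates; puromycin 10 μM positive, DMSO 0.5% negative; run in parallel with 48 h PbLuc assay at 37 °C, 5% CO2; viability by CellTiter-Glo luminescence, normalized to controls.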
As for `Cc1cnn(CCC(=O)N2CCCC(c3nc(C)no3)C2)c1` (centres undefined), the cytotoxicity at 10 µM is -1.59%.
The figure for `Cc1ccc(C(=O)N2CCc3c(COCC4CC4)cncc3C2)o1` is -74.2%; for `COc1ccc(CN2C[C@H]3CN(c4ccsc4)C(=O)[C@H]3C2)cc1` it is 22.8%; for `CN(Cc1cnn(C)c1)C(=O)c1cc(C(F)(F)F)n(C)n1` it is 8.52%.
For the molecule `COC(=O)N1CC[C@@]2(O)CCCC[C@H]2[C@@H]1c1ccc2c(c1)OCO2`, the cytotoxicity at 10 µM is 2.91%.
The figure for `CCCS(=O)(=O)N1CCCC(c2nc(-c3ccccc3)c[nH]2)C1` (centres undefined) is 16.2%; for `Cc1nc(C)c(COc2ccc(N(C)S(C)(=O)=O)cc2)s1` it is 23.2%; for `COCc1cc(N(C)Cc2ncnn2C)nc(C(C)(C)C)n1` it is 6.39%.
Regarding `O=C(NC1CCCc2c1[nH]c1ccc(F)cc21)c1n[nH]c2c1CCCC2` (centres undefined), the cytotoxicity at 10 µM is 46.4%.
With `Cc1nn(C)c2cnn(Cc3ccc(C(=O)N4CCCCC4)o3)c12` the figure was 11.3%; with `CNC(=O)c1cnc(/C=C/c2cc(OC)cc(OC)c2)s1`, -19.6%.
The figure for `COCc1c(C(=O)N2CCCC(N(C)Cc3ccccc3)C2)noc1C` (centres undefined) is -16.8%.
For `CS(=O)(=O)N1CCCC(Cc2ccnc3ccncc23)CC1` (centres undefined), the cytotoxicity at 10 µM is -12.8%.
The figure for `COC(=O)c1cc(OC)c(OC)cc1N(C)S(C)(=O)=O` is 7.43%; for `Cc1nc(N2CCCC2)ncc1-c1cc(O)nc(N2CCOCC2)n1` it is 10.4%.
With `Cc1nc(CN2CCc3nn(C)c(=O)cc3C2)oc1C` the figure was -2.74%; with `CC(C)OCC(=O)N1CCCN(Cc2ccc(C#N)cc2)CC1`, -7.41%; with `CC(=O)N1CCN(Cc2coc(-c3cccc(F)c3)n2)CC1`, -3.78%.
With `CCOc1ccc(Cl)cc1CCNC(=O)Cn1nc(C)ccc1=O` the figure was -3.91%; with `Cc1nc(C2CCCN2C(=O)COc2ccccc2)ncc1C(N)=O` (centres undefined), -19.1%; with `COc1ccccc1C1(O)CCCN(C(=O)c2ccnn2C(C)C)C1` (centres undefined), 2.59%.
As to `Cc1nn(C)cc1C1=NS(=O)(=O)N(C)C(C(=O)Nc2ccc(Br)cc2)=C1`, the cytotoxicity at 10 µM was found to be 3.46%.
The figure for `O=C(NC[C@H]1O[C@H](Cc2cc(-c3ccccn3)on2)CC[C@@H]1O)C1CC1` is -2.69%; for `O=C(CN1C(=O)CCNC1=O)N1CCOC(c2ccc(Cl)c(Cl)c2)C1` (centres undefined) it is 6.28%.
With `COCCn1cc(C(=O)N2CCCC2c2cccc(F)c2)ccc1=O` (centres undefined) the figure was -3.48%; with `c1coc(-c2noc(CN3CCC(c4ccn[nH]4)CC3)n2)c1`, -8.19%; with `Cn1cc(CN2CCC3(CC2)C(=O)Nc2ccccc23)cn1`, 0.134%.
Consider `COCCOCC(=O)NC(C#N)c1c(F)cccc1Cl` (centres undefined), for which the cytotoxicity at 10 µM was determined as 19.6%.
Take `O=C1COC2(CCN(Cc3cccnc3)CC2)CN1c1ccccc1`: the cytotoxicity at 10 µM is -113%.
In the case of `COCC1CN(C(=O)Cc2ccccn2)Cc2cn(CC3CC3)nc21` (centres undefined), the cytotoxicity at 10 µM is -1.32%.
The figure for `COCCOc1ncccc1CNCc1c(C)nn(C)c1N(C)C` is -9.36%; for `Cc1nc(CCN)cc(N2CCC(O)(c3ccccc3)C2)n1` (centres undefined) it is 2.03%.
The figure for `COc1cccc(Cl)c1C(C(=O)O)N(C)Cc1nnc(C)o1` (centres undefined) is -23.4%; for `CC(Cn1cccn1)NC(=O)NCc1cccnc1` (centres undefined) it is -0.088%; for `CC(=O)N(C)CCc1nc(-c2cc(C(N)=O)co2)cs1` it is -4.99%.
The figure for `CCCc1nc(CN(CCO)Cc2cc(Br)ccc2F)no1` is -5.1%; for `CCOCCOC(C)C(=O)NCc1cn2cc(Cl)ccc2n1` (centres undefined) it is 8.82%.
Take `Cc1ccc(C2(O)CCN(C(=O)Cn3cc(C)c(=O)[nH]c3=O)CC2)nc1`: the cytotoxicity at 10 µM was -7.22%.
The figure for `Cc1ccc(NCc2cncc3c2CCN(Cc2ccccn2)C3)nn1` is -6.4%.
With `O=C(c1ccc(F)cc1)N1C[C@@H]2CN(c3ncccn3)C[C@@H]2C1`, the cytotoxicity at 10 µM came out at 7.98%.
As for `CC(C)Oc1cc(N2CCC3(CC2)[C@H](O)C[C@@H]3O)nc(N)n1`, the cytotoxicity at 10 µM was -0.335%.
For `c1cnnc(N2CCCC2CNCc2nnc(C3CC3)o2)c1` (centres undefined), the cytotoxicity at 10 µM came to 1.41%.
In the case of `CC(C)CCN1C[C@H]2CCN(C(=O)NC3CCCC3)CC[C@H]2S1(=O)=O`, the cytotoxicity at 10 µM is 4.87%.
The figure for `COc1ccc(S(=O)(=O)NC(=O)C(C)OC)c(OC)c1` (centres undefined) is -6.67%; for `CCn1ccnc1CN1CCC(N(Cc2ncc(C)o2)C(C)=O)C1` (centres undefined) it is 11.5%.
The figure for `CC(C)CC(=O)N1Cc2ccccc2CC1C(=O)Nc1nccs1` (centres undefined) is -135%; for `CCC1CN(C(=O)c2csc3nc(-c4ccc(Cl)cc4)cn23)CCN1` (centres undefined) it is 1.6%.
The figure for `CC(Cn1ccnc1)NC(=O)NCCN1CCCCCC1=O` (centres undefined) is -1.26%; for `CCn1cc(CN2CCC(c3nnc(CN(C)C)n3CC)CC2)cn1` it is -22.3%; for `CCCc1noc(CCC(=O)N2CCCC2c2cccc(OC)c2)n1` (centres undefined) it is -9.71%.
Take `C=Cc1cccc(CN2CCCn3nc(CNS(C)(=O)=O)cc3C2)c1`: the cytotoxicity at 10 µM came out at 3.15%.
Consider `O=C(O)CC(CC(=O)NCCc1cccs1)c1cccs1` (centres undefined), for which the cytotoxicity at 10 µM is -11.4%.
With `Cc1cc(C(=O)N2CCc3ncnc(-c4cnn(C)c4)c3CC2)c(C)o1`, the cytotoxicity at 10 µM worked out at 4.5%.
For the molecule `CCC(CC)C(=O)N1CCC(c2nn(CCN)c3nccnc23)C1` (centres undefined), the cytotoxicity at 10 µM is -25.5%.
The figure for `O=C(O)C1CN(Cc2cccc(-c3ccccn3)c2)CCO1` (centres undefined) is -10.5%; for `Cc1noc(C)c1C1CCCN1C(=O)CN1CC2(CCNCC2)OC1=O` (centres undefined) it is -5.24%; for `CC(C)[C@H](NC(=O)N1CCN(c2ccc(Cl)cc2)CC1)C(=O)NC1CC1` it is -7.39%.
The figure for `CC(C)CN1CCN(S(=O)(=O)c2cn(C)cn2)[C@H]2CS(=O)(=O)C[C@H]21` is -4.07%; for `Cc1cnn(CCNCc2csc(-c3ccco3)n2)c1` it is -5.28%.
With `COC1CCN(S(=O)(=O)NCC2COc3ccccc3C2)CC1` (centres undefined) the figure was -1.08%.
With `CCc1cnc(C)nc1NCCC(=O)N1CCC(C)CC1`, the cytotoxicity at 10 µM is -0.384%.
With `Cc1nn(C)c(C)c1S(=O)(=O)N1CC[C@H]2O[C@@H](C)C[C@H]2C1` the figure was 2.79%.
With `COc1cc(OC)cc(N2CCC(NC(=O)c3cccn3C)CC2)c1` the figure was -2.1%; with `CN(CC1COc2ccccc2O1)C(=O)NCCCn1cccn1` (centres undefined), -7.27%; with `C[C@@H](O)CNc1c(NCc2ccco2)c(=O)c1=O`, -7.58%.
Take `Cc1ccc(C(=O)NCC2CCCCO2)c(=O)[nH]1` (centres undefined): the cytotoxicity at 10 µM is -0.628%.
With `Cc1nn(CCO)cc1CN1CCCN(C2CCCC2)CC1` the figure was 0.292%.
With `CN(C)CCNc1ccc(-c2nc(COc3ccccc3)no2)cn1` the figure was 10.2%.
With `O=C(C1CCCO1)N1CCC2(CC1)CNCCO2` (centres undefined) the figure was -7.06%; with `CC(NC(=O)c1cc2n(n1)CCCN(C(C)C)C2)c1cn2ccsc2n1` (centres undefined), -3.39%; with `Cc1ccnc(C2CCCN2C(=O)CN(C)C)n1` (centres undefined), -19.1%.
Consider `Cc1ccc2nc(CN(C)Cc3n[nH]c4c3CCCCC4)[nH]c2c1C`, for which the cytotoxicity at 10 µM was 17.1%.
The figure for `O=C(c1cnc(NCC2CCCO2)c(Cl)c1)N1CCOCC1` (centres undefined) is 0.0875%; for `Cn1c(SCC(=O)NC(C)(C#N)C2CC2)nc2ccccc21` (centres undefined) it is -2.15%.
For `Cc1cc(CN2C[C@@H]3COC[C@]3(CNC(=O)N3CCCC3)C2)no1`, the cytotoxicity at 10 µM was -77.5%.
The figure for `CNC(=O)C1Cn2ccnc2C2(CCN(Cc3c(C)noc3C)CC2)O1` (centres undefined) is -68.6%.
The figure for `Fc1ccc(C2CCCN2Cc2nc(Cc3ccccc3F)no2)cc1` (centres undefined) is -18.2%; for `Cc1oc(-c2ccccc2)nc1CC(=O)NC1=NCCS1` it is 0.898%.
On to `FC(F)(F)c1cc(C2CCCN(c3ncccn3)C2)n2ccnc2n1` (centres undefined), for which the cytotoxicity at 10 µM was determined as 10.4%.
The figure for `CC1(C)[C@@H]2CC=C(CN3CCCn4nc(CCC(=O)O)cc4C3)[C@H]1C2` is -40.2%.
With `CN1C(=O)C2(CCN(C(=O)C3CCOCC3)CC2)c2ccccc21` the figure was 2.5%; with `O=C(c1ccoc1)N1CC[C@H]2[C@H]1CCN2S(=O)(=O)C1CC1`, -139%.
The figure for `CN(C)S(=O)(=O)N1C[C@H]2CC[C@@H](C1)N(Cc1ccc(F)c(F)c1)C2` is 1.05%; for `Cc1ccc2c(c1)c(C)cc(=O)n2CCC#N` it is 5.81%.
For the molecule `O=C(NCc1cncc2c1CCN(C1CCOCC1)C2)c1ccco1`, the cytotoxicity at 10 µM was -0.758%.
`CC(C)CC(=O)N[C@H](C)c1c(-c2ccc(Cl)cc2)noc1C(=O)O`: the cytotoxicity at 10 µM came to 4.76%.
The figure for `CC(NC(=O)NCCn1ccnc1)c1nncn1C` (centres undefined) is -8.92%.
With `CC(c1cccnc1)N1CCN(C(=O)NCc2cnn(C)c2)CC1` (centres undefined) the figure was -2.38%.
The figure for `CCOc1cc(C)nc(N2CCN(C(=O)C(C)NC(C)=O)CC2)n1` (centres undefined) is -4.41%; for `CC(C)NC(=O)[C@@H]1C[C@H]2OCC[C@H]2N(Cc2ccc3ccccc3n2)C1` it is -66.8%.
As for `O=C(N1CCC(Oc2ccncc2)C1)C1(c2cccc(F)c2)CC1` (centres undefined), the cytotoxicity at 10 µM is -6.52%.
With `COc1c(CNC2CCN(c3ncccn3)CC2)c(C)nn1C` the figure was -1.66%; with `O=C(NCC1(O)CCSCC1)c1ccoc1`, -6.61%.
On to `CNc1ccnc(N2C[C@@H](C)[C@](O)(C3CC3)C2)n1`, for which the cytotoxicity at 10 µM is -13.1%.
